Measured values published in ChEMBL document CHEMBL2331435, “Structure-activity relationship study of vitamin k derivatives yields highly potent neuroprotective agents” (J Med Chem, 2013).
Active and inactive are the calls of the source. The calls are words filed in the database; no cut-off is given here.

Experiments:
[1] = Therapeutic index, ratio of cytotoxic TC50 for mouse HT22 cells to neuroprotective PD50 for mouse HT22 cells; assay type: cell-based, HT-22; settings: read-out: TI
[2] = Neurotoxicity in mouse HT22 cells assessed as cell viability after 24 hrs by MTS assay; assay type: toxicity, cell-based, HT-22; settings: read-out: TC50
Method in brief: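 HT22 cells were seeded at 5.0 × 10^3 per well, cultured overnight, and treated with a range of compound concentrations without glutamate for 24 h. MTS was added for 2 h and absorbance read at 490 nm. Viability was expressed as percent of untreated cells, and TC50 was fit from titration curves (7- or 12-point, n = 3–4).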

HT-22 [3] = test: Neuroprotective activity in mouse HT22 cells assessed as prevention from glutamate-induced oxidative cell death by MTS assay; assay type: functional
Method in brief: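 HT22 cells grown in high-glucose DMEM with 10% FBS and antibiotic-antimycotic at 37°C, 5% CO2. Seeded at 5.0 × 10^3 cells/well overnight, then given 10 mM glutamate (final) plus compound from DMSO stock. MTS added 24 h after treatment, 2 h at 37°C, A490 read. Viability taken as % of untreated cells. PC50 from 12-point titrations; experiments repeated at least four times.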

HT-22 [4] = test: Neuroprotective activity in mouse HT22 cells assessed as prevention from tBuOOH-induced oxidative cell death after 3 hrs by MTS assay; assay type: functional, cell-based
Method in brief: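 HT22 cells were seeded at 5.0 × 10^3 per well and cultured overnight, then exposed to 50 μM t-BuOOH (final) plus compound for 3 h. Medium was removed, cells were washed with HBSS and returned to normal medium. MTS was added 24 h after initial treatment, absorbance was read at 490 nm after 2 h, and viability was expressed as percent of untreated cells.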

[5] = system: Radical scavenging activity; test: Antioxidant activity assessed as DPPH free radical scavenging activity at 20 uM; assay type: functional
Method in brief: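 Test agents at 20 μM final, added to 100 μM DPPH in methanol; absorbance at 517 nm monitored immediately for 10 min. Trolox and ascorbic acid served as positive controls, and the rate of absorbance loss was taken as antioxidant potency.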

Row | SMILES | selectivity ratio [1] | CC50 at 24 h [2] [µM] | PD50 (HT-22 [3]) [nM] | Activity (HT-22 [4]) | Activity [5]
1 | COC(=O)c1ccc(CNC2=CC(=O)c3ccccc3C2=O)cc1 | 431 | > 100 | – | – | –
2 | CC1=C(N)C(=O)c2ccccc2C1=O | 31 | 54 | – | – | –
3 | O=C1C=C(NCc2cccnc2)C(=O)c2ccccc21 | 172 | 37 | – | – | –
4 | CCCNC1=CC(=O)c2ccccc2C1=O | 91 | 30 | – | – | –
5 | O=C1C=C(NCc2ccc(Cl)cc2)C(=O)c2ccccc21 | > 1700 | > 100 | 59 | – | –
6 | COc1ccc(CNC2=CC(=O)c3ccccc3C2=O)cc1 | 877 | > 100 | – | – | –
7 | CNC1=CC(=O)c2ccccc2C1=O | 74 | > 100 | – | – | –
8 | O=C1C=C(NCCc2ccccc2)C(=O)c2ccccc21 | 171 | > 100 | – | – | –
9 | CC1=C(C)C(=O)c2ccccc2C1=O | 254 | 30 | – | – | –
10 | O=C1C=C(NC2CCCC2)C(=O)c2ccccc21 | 108 | 44 | – | – | –
11 | O=C1C=C(NCc2ccccn2)C(=O)c2ccccc21 | 54 | 50 | – | – | –
12 | Cc1ccc(CNC2=CC(=O)c3ccccc3C2=O)cc1 | > 1520 | > 100 | 66 | – | –
13 | O=C1C=C(NCc2ccc(Cl)c(Cl)c2)C(=O)c2ccccc21 | > 2170 | > 100 | 46 | – | –
14 | CCNC1=CC(=O)c2ccccc2C1=O | 106 | 81 | – | – | –
15 | O=C1C=C(NCc2cccc(C(F)(F)F)c2)C(=O)c2ccccc21 | > 2220 | > 100 | 45 | – | –
16 | CN(C)C1=CC(=O)c2ccccc2C1=O | > 407 | > 100 | 246 | – | –
17 | O=C(O)C1=CC(=O)c2ccccc2C1=O | 140 | > 100 | – | – | –
18 | O=C1C=CC(=O)c2ccccc21 [NAPHTHOQUINONE] | 12 | 19 | – | – | –
19 | O=C1C=C(O)C(=O)c2ccccc21 [LAWSONE] | 100 | > 100 | – | – | –
20 | CC1=CC(=O)c2ccccc2C1=O [MENADIONE] | 24 | 19 | 797 | – | –
21 | CN(Cc1ccccc1)C1=CC(=O)c2ccccc2C1=O | 781 | > 100 | – | – | –
22 | NC1=CC(=O)c2ccccc2C1=O | 803 | 49 | 61 | – | –
23 | COC1=C(OC)C(=O)C(C/C=C(\C)CC/C=C(\C)CC/C=C(\C)CC/C=C(\C)CC/C=C(\C)CC/C=C(\C)CC/C=C(\C)CC/C=C(\C)CC/C=C(\C)CCC=C(C)C)=C(C)C1=O | – | – | – | inactive | –
24 | CC(C)NC1=CC(=O)c2ccccc2C1=O | 27 | 46 | – | – | –
25 | O=C1C=C(NCC2CCCCC2)C(=O)c2ccccc21 | > 1850 | > 100 | 54 | – | –
26 | O=C1O[C@H]([C@@H](O)CO)C(O)=C1O | – | – | – | – | Active
27 | O=C1C=C(NCc2ccncc2)C(=O)c2ccccc21 | 1110 | 80 | 72 | – | –
28 | C#CCNC1=CC(=O)c2ccccc2C1=O | 442 | 53 | 120 | – | –
29 | O=C1C=C(Nc2ccccc2)C(=O)c2ccccc21 | 109 | 7 | 64 | – | –
